In brackets after ≈: the same amount, converted by molar mass. Activity calls are given as the source filed them. The calls are words filed in the database; no cut-off is given here.
Legend:
[1] = tested on: Mycobacterium tuberculosis; assay: Bactericidal activity against Mycobacterium tuberculosis; type: functional
[2] = tested on: Staphylococcus aureus; assay: Bactericidal activity against Staphylococcus aureus; type: functional
[3] = tested on: Staphylococcus aureus; assay: Inhibition of Staphylococcus aureus MenA using [3H]farnesyl and DHNA as substrate at 100 uM after 2 hrs
Method in brief: (§1)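 Membrane fraction from mid-log cultures in 7H9/OADC, washed in saline, sonicated in MOPS pH 8/sucrose/MgCl2/2-mercaptoethanol buffer, spun 15,000 g then 200,000 g; the fraction was the enzyme source. DHNA (500 μM stock), MgCl2, 0.1% CHAPS, Tris pH 8, farnesyl diphosphate (200 μM stock) and inhibitor, 2 h at 37 °C. Quenched with 0.1 M AcOH/MeOH, extracted with hexanes, DMMK measured.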

[4] = tested on: Mycobacterium tuberculosis; assay: Inhibition of Mycobacterium tuberculosis MenA using [3H]farnesyl and DHNA as substrate at 100 uM after 2 hrs; method in brief: as §1
[5] = Inhibition of Mycobacterium tuberculosis MenA using [3H]farnesyl and DHNA as substrate after 2 hrs; method in brief: as §1
[6] = tested on: Staphylococcus aureus; assay: Antibacterial activity against Staphylococcus aureus Seattle 1945 ATCC 25923 by agar plate diffusion method; type: functional
[7] = tested on: Mycobacterium tuberculosis; assay: Antibacterial activity against Mycobacterium tuberculosis H37Rv ATCC 27294 by microplate alamar blue assay; type: functional
Method in brief: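 Colorimetric microplate assay run under aerobic conditions; growth scored by the colour change of resazurin. Compounds showing at least 90% inhibition in a preliminary screen were retested at lower concentrations to give the MIC.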

[8] = tested on: Mycobacterium tuberculosis; assay: Antibacterial activity against non-replicating Mycobacterium tuberculosis H37Rv ATCC 27294 by low oxygen recovery assay; type: functional
[9] = tested on: Escherichia coli; assay: Growth inhibition of Escherichia coli Seattle ATCC 25922 at 5 to 10 ug/ml by microplate alamar blue assay; type: functional, organism-based
[10] = tested on: Escherichia coli; assay: Growth inhibition of Escherichia coli Seattle ATCC 25922 at 5 to 10 ug/ml by microplate alamar blue assay in presence of 50 uM VK2; type: functional, organism-based
Method in brief: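 E. coli grown with inhibitor under anaerobic conditions; rescue tested by supplementing with menaquinone (VK2, 50 μM).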

Row | Structure (SMILES) | MIC [1] [µg/mL] | MIC [2] [µg/mL] | inhibition [3] | inhibition [4] | IC50 [5] [µM] | MIC [6] [µg/mL] | MIC [7] [µg/mL] | MIC [8] [µg/mL] | growth inhibition (GI) [9] | growth inhibition (GI) [10]
1 | O=C(c1ccc(Cl)cc1)c1ccc(OC/C=C/COCCCNCCc2ccc(F)cc2)cc1Cl | 8 (≈ 15.5 µM) | 0.5 (≈ 0.968 µM) | – | – | – | – | – | – | – | –
2 | CCCC[C@H](O)CN1CCC(COc2ccc(C(=O)c3ccc(Cl)cc3)c(Cl)c2)CC1 | – | – | inactive | Active | 4.5 | > 60 | 1.5 (≈ 3.23 µM) | 1.43 (≈ 3.08 µM) | Active | inactive
3 | CCCCCCC[C@@H](O)c1cccc(CN2CCC(COc3cccc(C(=O)c4ccc(Cl)cc4)c3)CC2)c1 | – | – | inactive | Active | 20 | > 60 | 12.5 (≈ 22.8 µM) | 1.46 (≈ 2.66 µM) | Active | inactive
4 | CCCCCC[C@@H](CN1CCC(COc2cccc(C(=O)c3ccc(Cl)cc3)c2)CC1)OC(N)=O | – | – | inactive | Active | 9 | > 60 | 12.5 (≈ 24.9 µM) | 2.94 (≈ 5.87 µM) | Active | inactive
5 | CCCC[C@H](O)CN1CCC(COc2cccc(C(=O)c3ccc(Cl)cc3)c2)CC1 | – | – | inactive | Active | 7.5 | > 60 | 12.5 (≈ 29.1 µM) | 5.59 (≈ 13 µM) | Active | inactive
6 | CCCCCC[C@H](O)CN1CCC(COc2ccc(C(=O)c3ccc(Cl)cc3)c(Cl)c2)CC1 | – | – | inactive | Active | 3.5 | > 60 | 1.5 (≈ 3.05 µM) | 1.43 (≈ 2.9 µM) | Active | inactive
7 | CCCCCCC[C@@H](O)c1cccc(CN2CCC(COc3cccc(/C(=N\OC)c4ccc(Cl)cc4)c3)CC2)c1 | – | – | inactive | Active | 15 | > 60 | 6.25 (≈ 10.8 µM) | 1.43 (≈ 2.48 µM) | Active | inactive
8 | O=C(c1ccc(Cl)cc1)c1ccc(OCc2cccc(CN3CCC(N4CCCCC4)CC3)c2)cc1Cl | 8 (≈ 14.9 µM) | 15.5 (≈ 28.8 µM) | – | – | – | – | – | – | – | –
9 | CCCCCCC[C@H](O)c1cccc(CN2CCC(COc3cccc(C(=O)c4ccc(Cl)cc4)c3)CC2)c1 | – | – | inactive | Active | 25 | > 60 | 12.5 (≈ 22.8 µM) | 1.88 (≈ 3.43 µM) | Active | inactive
10 | CCCCCCC[C@H](O)c1cccc(CN2CCC(COc3ccc(C(=O)c4ccc(Cl)cc4)c(Cl)c3)CC2)c1 | – | – | inactive | Active | 15 | > 60 | 12.5 (≈ 21.5 µM) | 1.88 (≈ 3.23 µM) | Active | inactive
11 | CCCCCC[C@@H](O)CN1CCC(COc2cccc(C(=O)c3ccc(Cl)cc3)c2)CC1 | – | – | inactive | Active | 9 | > 60 | 6.2 (≈ 13.5 µM) | 5.59 (≈ 12.2 µM) | Active | inactive
12 | CCCCCCC[C@H](OC(N)=O)c1cccc(CN2CCC(COc3ccc(C(=O)c4ccc(Cl)cc4)c(Cl)c3)CC2)c1 | – | – | inactive | Active | 20 | > 60 | 12.5 (≈ 20 µM) | 2.93 (≈ 4.68 µM) | Active | inactive
13 | COc1ccc(CCN[C@H](CO)c2cccc(COc3cccc(C(=O)c4ccc(Cl)cc4)c3)c2)cc1 | – | – | inactive | Active | 17 | > 60 | 12.5 (≈ 24.2 µM) | 3 (≈ 5.81 µM) | Active | inactive
14 | CCCCCCC[C@@H](O)c1cccc(CN2CCC(COc3ccc(/C(=N\OC)c4ccc(Cl)cc4)c(Cl)c3)CC2)c1 | – | – | inactive | Active | 15 | > 60 | 12.5 (≈ 20.4 µM) | 5.54 (≈ 9.06 µM) | Active | inactive
15 | CCCCCCC[C@@H](OC(N)=O)c1cccc(CN2CCC(COc3ccc(C(=O)c4ccc(Cl)cc4)c(Cl)c3)CC2)c1 | – | – | inactive | Active | 20 | > 60 | 12.5 (≈ 20 µM) | 4.93 (≈ 7.88 µM) | Active | inactive
16 | CCCC[C@@H](O)CN1CCC(COc2ccc(C(=O)c3ccc(Cl)cc3)c(Cl)c2)CC1 | – | – | inactive | Active | 7.5 | > 60 | 6.25 (≈ 13.5 µM) | 2.85 (≈ 6.14 µM) | Active | inactive

Row | Structure (SMILES) | MIC [1] [µg/mL] | MIC [2] [µg/mL] | inhibition [3] | inhibition [4] | IC50 [5] [µM] | MIC [6] [µg/mL] | MIC [7] [µg/mL] | MIC [8] [µg/mL] | growth inhibition (GI) [9] | growth inhibition (GI) [10]
17 | CCCCCCC[C@H](O)c1cccc(CN2CCC(COc3ccc(/C(=N\OC)c4ccc(Cl)cc4)c(Cl)c3)CC2)c1 | – | – | inactive | Active | 20 | > 60 | 12.5 (≈ 20.4 µM) | 5.54 (≈ 9.06 µM) | Active | inactive
18 | CCCCCC[C@H](O)CN1CCC(COc2cccc(C(=O)c3ccc(Cl)cc3)c2)CC1 | – | – | inactive | Active | 16 | > 60 | 12.5 (≈ 27.3 µM) | 4.91 (≈ 10.7 µM) | Active | inactive
19 | COc1ccc(CCNCCCOCCCCOc2ccc(C(=O)c3ccc(Cl)cc3)c(Cl)c2)cc1 | 15.5 (≈ 29.2 µM) | 0.5 (≈ 0.943 µM) | – | – | – | – | – | – | – | –
20 | CCCCCCC[C@@H](O)c1cccc(CN2CCC(COc3ccc(C(=O)c4ccc(Cl)cc4)c(Cl)c3)CC2)c1 | – | – | inactive | Active | 15 | > 60 | 12.5 (≈ 21.5 µM) | 1.46 (≈ 2.51 µM) | Active | inactive
21 | NNC(=O)c1ccncc1 [ISONIAZID] | – | – | – | – | – | – | 0.03 (≈ 0.219 µM) | > 128 | – | –
22 | COc1ccc(CCN[C@@H](CO)c2cccc(COc3cccc(C(=O)c4ccc(Cl)cc4)c3)c2)cc1 | – | – | inactive | Active | 14 | > 60 | 12.5 (≈ 24.2 µM) | 3 (≈ 5.81 µM) | Active | inactive
23 | CC(C)=CC(O)C/C(C)=C/CC/C(C)=C/Cc1c(C)n(O)c2ccccc2c1=O (stereo not given) [AURACHIN RE] | 25 (≈ 63.2 µM) | 3.1 (≈ 7.84 µM) | – | – | – | – | – | – | – | –
24 | CO[C@H]1/C=C/O[C@@]2(C)Oc3c(C)c(O)c4c(O)c(c(/C=N/N5CCN(C)CC5)c(O)c4c3C2=O)NC(=O)/C(C)=C\C=C\[C@H](C)[C@H](O)[C@@H](C)[C@@H](O)[C@@H](C)[C@H](OC(C)=O)[C@@H]1C [RIFAMPIN] | – | – | – | – | – | – | 0.07 (≈ 0.0851 µM) | – | – | –
25 | CCCCC(CN1CCC(COc2ccc(C(=O)c3ccc(Cl)cc3)c(Cl)c2)CC1)OC(N)=O (racemic) | – | – | inactive | Active | 7.5 | > 60 | 3.25 (≈ 6.4 µM) | 2.83 (≈ 5.58 µM) | Active | inactive
26 | C=CCN(C)CCCCCCCCOc1ccc(C(=O)c2ccc(Cl)cc2)c(Cl)c1 | 0.5 (≈ 1.11 µM) | 15.5 (≈ 34.6 µM) | – | – | – | – | – | – | – | –
27 | CCCC[C@@H](O)CN1CCC(COc2cccc(C(=O)c3ccc(Cl)cc3)c2)CC1 | – | – | inactive | Active | 17 | > 60 | 6.2 (≈ 14.4 µM) | 4.91 (≈ 11.4 µM) | Active | inactive
28 | CCCCCC[C@@H](CN1CCC(COc2ccc(/C(=N\OC)c3ccc(Cl)cc3)c(Cl)c2)CC1)OC(N)=O | – | – | inactive | Active | 1.5 | > 60 | 1.5 (≈ 2.66 µM) | 1.4 (≈ 2.48 µM) | Active | inactive
29 | CCCCCC[C@@H](O)CN1CCC(COc2ccc(C(=O)c3ccc(Cl)cc3)c(Cl)c2)CC1 | – | – | inactive | Active | 9.5 | > 60 | 6.25 (≈ 12.7 µM) | 5.2 (≈ 10.6 µM) | Active | inactive
30 | CCCCCCC[C@@H](OC(N)=O)c1cccc(CN2CCC(COc3cccc(C(=O)c4ccc(Cl)cc4)c3)CC2)c1 | – | – | inactive | Active | 15 | > 60 | 12.5 (≈ 21.1 µM) | 4.93 (≈ 8.34 µM) | Active | inactive
31 | CCCCCCC[C@H](OC(N)=O)c1cccc(CN2CCC(COc3cccc(C(=O)c4ccc(Cl)cc4)c3)CC2)c1 | – | – | inactive | Active | 20 | > 60 | 12.5 (≈ 21.1 µM) | 4.93 (≈ 8.34 µM) | Active | inactive

Source: ChEMBL document CHEMBL2046305, “Discovery of selective menaquinone biosynthesis inhibitors against Mycobacterium tuberculosis” (J Med Chem, 2012)
